In paper PMC8819215 (Iranian Journal of Public Health, 2021):
Like-named read-outs stand apart in the source and are kept apart here.

Experiments:
L. major promastigotes = assay: Promastigote growth inhibition; assay type: cell-based, Leishmania major
Procedure, shortened: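 Stationary-phase (5 d) L. major MRHO/IR/75/ER promastigotes (1×10^6) were grown at 26 °C in RPMI-1640 with 10% heat-inactivated FCS, pH 7.4. They received TBO (7.8–500 μg/ml) plus 630 nm LED irradiation. MTT at 570 nm was read at 2, 24 and 48 h, as % of untreated OD. IC50 came from dose-response curves, triplicates. SI = macrophage CC50/promastigote IC50.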

[1] = system: J774A.1 macrophages cell line; assay: Cytotoxicity; assay type: cell-based, mice
L. braziliensis [2] = details: 10 μg/ml TBO; cited from earlier work
parasites = details: cited from earlier work
L. major = details: cited from earlier work
L. braziliensis [3] = details: in-vitro; cited from earlier work

Q: For Cc1cc2nc3ccc(N(C)C)cc3[s+]c2cc1N.[Cl-] [TBO, Toluidine Blue O], which decrease in viability (L. major promastigotes; PDT, three highest concentrations, after 24 h) is on record?
A: Its decrease in viability is “more than 70%”.

Q: What about the toxicity to parasites (L. major promastigotes; dark group (no PDT), highest concentrations) of the same molecule?
A: Its toxicity to parasites is “intermediate toxicity”.

Q: What about the “toxicity to macrophages compared to glucantime (positive control)” value [1] of the same molecule?
A: Its value is “less toxicity”.

Q: And the “cytotoxicity to J774.A1 macrophages” value ([1]; dark group)?
A: The value was “no cytotoxic”.

Q: And the parasite viability (L. braziliensis [2])?
A: Its parasite viability is “significantly reduced”.

Q: With CN(C)c1ccc2nc3ccc(=[N+](C)C)cc-3sc2c1 [MB, methylene blue] as the molecule, how does the “decrease of parasites viability” value (parasites; PDT) read?
A: Its value is “more than 70%”.

Q: And the “decrease of parasites viability” value (parasites; in the dark, higher concentration of MB)?
A: Its value is “up to 50%”.

Q: For aluminum phthalocyanine tetra sulfonate, which “elimination of parasites by PDT” value (L. major; in-vitro) is on record?
A: The value was “effectively eliminated”.

Q: And the “elimination of parasites by PDT” value (L. braziliensis [3])?
A: The value was “effectively eliminated”.

Q: For Aluminum phthalocyanine, which phototoxicity (L. major; 10.0μM concentration and 10 J/cm^2 irradiation) is on record?
A: Its phototoxicity is “phototoxic”.
